Results collected from several papers.
Compare with care: the assays were run in different laboratories.
Target: Muscarinic acetylcholine receptor M2 (CHRM2, Homo sapiens, UniProt P08172)
Tested at: 10 µM
Sequence (P08172 1-466, as in one of the studies): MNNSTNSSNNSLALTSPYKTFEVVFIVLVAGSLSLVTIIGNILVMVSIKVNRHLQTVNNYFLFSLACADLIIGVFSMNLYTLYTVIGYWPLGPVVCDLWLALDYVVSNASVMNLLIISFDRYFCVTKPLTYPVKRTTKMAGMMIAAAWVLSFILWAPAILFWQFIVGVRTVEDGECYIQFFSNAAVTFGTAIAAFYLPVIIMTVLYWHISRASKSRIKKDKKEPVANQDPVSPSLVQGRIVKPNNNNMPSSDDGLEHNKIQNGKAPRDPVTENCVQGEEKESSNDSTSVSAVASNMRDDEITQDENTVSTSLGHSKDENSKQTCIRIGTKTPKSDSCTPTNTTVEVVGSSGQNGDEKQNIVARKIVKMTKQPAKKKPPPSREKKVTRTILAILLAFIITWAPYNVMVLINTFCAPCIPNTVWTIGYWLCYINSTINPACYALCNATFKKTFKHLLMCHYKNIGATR

`O=C(c1ccc(Cl)cc1)N(Cc1ccccc1)C1CCCCC1` has an inhibition of 38.2% (cell-free assay).
With `CC1CCN(c2ccnc(NCc3cn(C)cn3)n2)CC1` the inhibition was 7.21% (ligand displacement).
For `COc1cc(NC(C)=O)c(Cl)cc1C(=O)Nc1nccs1`, the inhibition was -25.3% (cell-free assay).
For `O=C(NNS(=O)(=O)c1ccccc1F)c1cc(F)cc(-c2ccccn2)c1`, the inhibition was 15.9% (cell-free assay).
For `Ic1cccc2cnccc12`, the inhibition was 0% (ligand displacement, radioligand).
The inhibition of `CCN(CC)c1ccc(C2Nc3ccc(C(=O)c4ccccc4)cc3NC3=C2C(=O)CC(C)(C)C3)cc1` (centres unmarked) is reported as -1% (ligand displacement, radioligand).
`CCN(Cc1ccccc1C(F)(F)F)C(=O)C1CCN(S(=O)(=O)c2ccc3[nH]ncc3c2)CC1` has an inhibition of 1% (ligand displacement, radioligand).
`N#Cc1cc(Cn2c(N3CCCC3)nc3ccccc32)ccc1F` gave an inhibition of 7.75% (ligand displacement).
`O=C(Nc1ccc(S(=O)(=O)N2CCC(Cl)CC2)cc1)c1ccc([N+](=O)[O-])o1` gave an inhibition of 10% (ligand displacement, radioligand).
The inhibition of `CCCNc1nc2ccccc2n1Cc1ccc(Cl)cc1` is reported as 13.7% (ligand displacement).
`O=C1N=C(N2CCCCN2)S/C1=C\c1ccc(F)cc1O` gave an inhibition of less than 10% (ligand displacement, radioligand).
